Results from different studies.

SMILES	tested on	assay	system	conditions	endpoint	value
C[C@@H](c1ccc2nccn2c1)n1nnc2ncc(-c3cnn(C)c3)nc21	Cytochrome P450 2E1 (CYP2E1, Homo sapiens, UniProt P05181)	enzyme activity, inhibitor	human, liver microsomes	pH 7.4	IC50	100 µM
O=C(CN1C(=O)Cc2c([nH]c3ccc(Br)cc23)-c2ccc(Cl)cc21)N1CCCC1	J774	cell growth or viability, WST-1	–	24 h	CC50	≤ 100 µM
O=c1[nH]c2sc(-c3ccc(F)cc3)cc2c(=O)n1O	HFF	cell growth or viability, MTS	–	10 µM, 7 days	viability	112%
CC(C)(C)NC(=O)CN1C(=O)Cc2c([nH]c3ccc(Br)cc23)-c2ccc(Cl)cc21	J774	cell growth or viability, WST-1	–	24 h	CC50	≥ 100 µM
O=c1[nH]c2c(-c3ccccc3)csc2c(=O)n1O	HFF	cell growth or viability, MTS	–	10 µM, 7 days	viability	130%
CC1COc2ccccc2N1C(=O)C(Cl)Cl (stereo not shown)	–	metabolic stability	female monkey, liver microsomes	5 µM, pH 7.4	microsomal CLint	1400 µL/min/mg
Nc1nc(O)c2ncn(COC(CO)CO)c2n1	HFF	cell growth or viability, ATP luminescence	–	–	CC50	> 150 µM
Cc1c(C(=O)O)sc2[nH]c(=O)n(O)c(=O)c12	HFF	cell growth or viability, MTS	–	10 µM, 7 days	viability	94%
CN(C(=O)n1cnc(-c2ccc[n+]([O-])c2)c1)C1CCCCC1	–	–	male cynomolgus monkey, plasma	oral, 0.1 mg/kg	Cmax	37.1 ng/mL
O=C(CN1C(=O)Cc2c([nH]c3ccc(Br)cc23)-c2ccc(Cl)cc21)N1CCOCC1	J774	cell growth or viability, WST-1	–	24 h	CC50	≤ 10 µM
O=c1[nH]c2sc(-c3ccc(Cl)cc3)cc2c(=O)n1O	HFF	cell growth or viability, MTS	–	10 µM, 7 days	viability	101%
O=C(CCCCCCC(=O)Nc1ccc(CC[18F])cc1)NO	–	–	male nude mouse, stomach	intravenous, 1 h, tumour-bearing	tracer uptake	1.5 %ID/g
O=c1[nH]c2scc(-c3ccccc3)c2c(=O)n1O	HFF	cell growth or viability, MTS	–	10 µM, 7 days	viability	90%
CC(C)(C)OC(=O)CN1C(=O)Cc2c([nH]c3ccc(Br)cc23)-c2ccc(Cl)cc21	J774	cell growth or viability, WST-1	–	24 h	CC50	≤ 100 µM
Nc1ccc(C=Cc2ccc([125I])cc2)cc1	–	–	Swiss mouse, brain	intravenous, 5 µCi, 2 min	tracer uptake	2.29 %ID/g
Cn1ccc(COc2cnc(C(N)=O)cc2-c2ccc(O[11CH3])cc2F)n1	–	–	male mouse, pancreas	intravenous, 2.5 MBq, 1 h	tracer uptake	5.87 %ID/g
